# PPC-1+TRAIL kill = PPC-1 cancer cell killing with TRAIL present | cell killing (% activity), % at 4 µM or 5 µM | AID 1443 | hit rate 0.41% among 220,000 | PPC-1 cells + TRAIL, ATPLite viability luminescence;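 active means cell killing above 50% in the first pass at 4 µM, then a duplicate retest at 5 µM averaging 50% or more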;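 further: plate controls were cells with TRAIL plus DMSO for no effect and medium-only wells lacking cells for full effect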
# FLuc inhib CS = Photinus pyralis luciferase inhibition counter-screen | P08659 | ATPLite firefly luciferase biochemical luminescence, 10 min | inhibition, % at 10 µM | hit rate 1.5% among 200,000;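 active means inhibition above about 50% when tested at 10 µM, limit read from the data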
# C8 TRAIL sens = sensitizes caspase-8 expressing cells to TRAIL; NB7+C8 cells + TRAIL, ATPlite viability luminescence; inhibition (viability loss, TRAIL sensitization), % at 10 µM; hit rate 1% among 360,000;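 active means compounds causing at least 50% loss of cell viability in the single-dose screen, relative to plate controls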
# Wee1 stabilizer = blocks degradation of human Wee1 kinase; P30291; HeLa Luc-Wee1K328M stability, luciferase luminescence; 100% = proteasome inhibitor MG132 effect; reporter increase, % at 5 µM; hit rate 1.2% among 220,000; AID 1321;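 active means activation above the mean of all tested compounds plus 3 SD, set per screening run, cut at about 8.8% in these data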;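 further: cells exposed to compound for 20 h before luminescence read; 0% = DMSO alone and 100% = MG132 at 30 µM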
# Target sequence (P30291 whole entry K328M): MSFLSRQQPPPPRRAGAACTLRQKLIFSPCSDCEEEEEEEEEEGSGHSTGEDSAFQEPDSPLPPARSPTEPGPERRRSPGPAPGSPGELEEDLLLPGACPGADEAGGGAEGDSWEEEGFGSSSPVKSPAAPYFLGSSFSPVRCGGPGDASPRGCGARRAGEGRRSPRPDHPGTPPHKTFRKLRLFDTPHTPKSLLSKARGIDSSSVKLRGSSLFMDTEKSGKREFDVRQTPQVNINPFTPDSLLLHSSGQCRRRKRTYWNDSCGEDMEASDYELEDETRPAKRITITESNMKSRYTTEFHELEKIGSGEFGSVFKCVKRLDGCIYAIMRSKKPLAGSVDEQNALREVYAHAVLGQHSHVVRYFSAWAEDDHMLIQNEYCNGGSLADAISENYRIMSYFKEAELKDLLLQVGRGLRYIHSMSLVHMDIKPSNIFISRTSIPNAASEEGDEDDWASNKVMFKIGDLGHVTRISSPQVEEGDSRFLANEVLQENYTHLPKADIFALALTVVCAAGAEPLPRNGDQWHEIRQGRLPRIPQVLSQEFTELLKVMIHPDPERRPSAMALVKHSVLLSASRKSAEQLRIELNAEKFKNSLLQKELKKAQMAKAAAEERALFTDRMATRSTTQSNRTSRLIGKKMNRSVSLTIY
# PKD1 kinase inh = blocks activity of human protein kinase D1; Q15139; PKD1 kinase fluorescence polarization assay; inhibition, % (concentration not given with the values); hit rate 0.056% among 200,000; in the data active means inhibition above about 50%
# FLuc stim CS = firefly luciferase counter-screen for stimulation assays; ATPlite luciferase biochemical, luminescence, 10 min; 0 = ATP-free wells, 1 = DMSO control; P08659; activation factor at 10 µM; 200,000 tested, under 10 active;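 active means luciferase activation factor, scaled between plate controls, of at least 2 with compound at 10 µM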
#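 System: cell-free luciferase reagent; medium: PBS as buffer for the ATP substrate; doses: test compounds dosed from 2 mM stocks in 100% DMSO; incubation: 10 min, room temperature; measured by: luminescence from luciferase reaction; read-out: luciferase activation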
# PPC-1 tox = PPC-1 cell cytotoxicity | AID 1447 | shares compounds with PPC-1+TRAIL kill | cytotoxicity, % at 5 µM | hit rate 50% among 1,200 | PPC-1 viability, ATPlite luminescence, overnight;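 active means reconfirmed compounds whose average cytotoxicity reaches 50% or more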;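 further: 0% = DMSO-treated cells and 100% = wells holding medium but no cells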
# An asterisk follows results filed as active; . = no result given. Most compounds without a hit are left out; they make up all but 2.2% or so of the library.
SMILES,PPC-1+TRAIL kill,FLuc inhib CS,C8 TRAIL sens,Wee1 stabilizer,PKD1 kinase inh,FLuc stim CS,PPC-1 tox
CN(C(=O)c1ccccc1-c1ccccc1C(=O)O)c1ccccc1,.,.,-21.8,.,.,.,.
O=C(CSc1nnnn1-c1cccnc1)Nc1ccccc1F,.,.,-7.3,.,.,.,.
CCOc1ccccc1N1CCN(C(=O)c2ccccc2)CC1,25.3,-4.5,-6.8,-2.2,5.8,1,.
CN(C(=O)c1cccc(Nc2ccc(-c3ccc4c(c3)OCCO4)nn2)c1)C1CCCCC1,52.6*,77.2*,68.2*,-0.4,4.1,0.2,54.8*
Cc1nn(C)cc1/C=C/C(=O)c1cccs1,23.4,62.7*,38.3,2.7,-1.6,0.4,6.1
Cc1cccc(NC(=O)c2cc(-c3cc(Cl)ccc3O)n[nH]2)c1,.,.,19.0,.,.,.,.
Nc1nc2ccccc2n1C(=O)c1ccccc1,61.6*,89.9*,76.6*,0.8,0.8,0.1,61.6*
COc1ccc(/C=N/Nc2nc3ccccc3s2)cc1O,40.0,83.2*,44.1,6.9,9.6,0.2,40.5
O=C(/C=C/Nc1ccc(F)cc1F)c1ccco1,89.5*,97.4*,91.7*,-2.4,-1.0,0,88.7*
COc1cccc(/C=N/NC(=S)Nc2cccc(C(=O)O)c2)c1O,37.3,61.8*,86.9*,-4.9,8.2,0.4,35.3
O=C(O)CCC(=O)Nc1ccc(F)cc1,-11.2,-4.0,10.7,-1.4,-10.4,1,-11.8
COc1ccc(-c2nc3ccccc3s2)cc1,59.8*,92.4*,84.1*,2.1,-2.2,0.1,60.9*
CCCCCCc1cc2cc(C(=O)Nc3cccc(OC)c3)c(=O)oc2cc1O,-25.9,-2.7,29.1,1.0,-6.2,1,.
O=C1CNC(=S)N1CCc1ccc(O)c(O)c1,7.1,.,9.9,-2.9,.,.,.
Cc1ccc(/C=C/C(=O)c2ccc(N3CCOCC3)cc2)s1,79.8*,94.5*,73.0*,0.7,-7.4,0.1,77.7*
COc1ccc(-c2nn(-c3ccccc3)cc2/C=N/O)cc1OC,.,.,8.3,.,.,.,.
Cc1ccc(OCc2nc(-c3ccccn3)no2)c(Br)c1,34.6,79.1*,59.0*,3.8,-19.0,0.2,37.1
O=C(/C=C/Nc1ccc(Br)cc1F)c1ccco1,89.0*,96.6*,91.5*,-2.2,0.6,0,88.9*
CCOC(=O)c1cnc(N)nc1C(F)(F)F,9.0,-4.3,-0.1,4.0,-1.2,1,.
CCCn1c(NC(=O)c2ccccc2)nc2ccccc21,10.3,-4.0,13.1,2.9,4.8,1,8.4
N/C(=N\OC(=O)c1ccc(Cl)cc1)c1ccccn1,3.4,97.0*,69.3*,-4.0,-1.7,0,7.1
Oc1ccc(N=Nc2ccc3c(c2)OCCO3)c(O)c1,64.9*,.,72.2*,1.9,.,.,66.3*
Nc1nc2ccccc2n1C(=O)c1ccco1,30.9,42.7,28.1,1.5,-10.6,0.6,.
COc1ccc(N2CCN(Cc3nc4cc(Cl)ccc4c(=O)[nH]3)CC2)cc1,0.1,-4.6,-5.5,-0.2,-6.0,1,5.5
Cn1c(=O)c(/C=C/c2ccccc2)nc2ccccc21,6.1,36.7,30.0,4.2,-9.4,0.6,.
SMILES,PPC-1+TRAIL kill,FLuc inhib CS,C8 TRAIL sens,Wee1 stabilizer,PKD1 kinase inh,FLuc stim CS,PPC-1 tox
COc1ccccc1-n1nnnc1SCC(=O)N1CCCC1=O,.,.,-13.1,.,.,.,.
O=c1c2ccccc2ncn1-c1ccc(Cl)c(Cl)c1,7.5,-6.6,-2.4,-0.5,-0.9,1.1,.
O=C1C(=O)c2ccc(-c3ccccc3)cc2-c2ccccc21,96.9*,-4.7,93.0*,0.8,0.3,1,97.1*
CCOc1ccc(-c2ccc(SCC(=O)Nc3nnc(CC)s3)nn2)cc1,69.8*,65.3*,67.1*,-0.5,-2.9,0.3,67.7*
Cn1cnnc1Sc1ccc(C(=O)OCC(=O)NC2CC2)cc1[N+](=O)[O-],13.8,-1.8,-0.2,2.4,-3.8,1,1.2
O=C(Nc1ccccc1)N(c1ccccc1)C1C=CS(=O)(=O)C1 (stereo not given),4.7,.,0.1,0.4,.,.,.
Cc1ccc2nc(-c3ccc(SCC(=O)O)nc3)[nH]c2c1,30.2,42.6,48.0,3.5,2.3,0.6,.
O=C1C(Cl)=C(NCCN2CCCCC2)C(=O)c2ccccc21,47.5,-5.8,91.9*,-1.0,-1.0,1.1,46.3
CCOC(=O)N1CCN(S(=O)(=O)c2ccc(OCC(=O)OC)cc2)CC1,-2.5,-8.1,-15.3,-0.9,-0.6,1.1,3.2
O=C(Nc1ccccc1Cl)N1C2CCC1CC(O)(c1cccnc1)C2 (stereo not given),-1.9,-8.7,-7.6,2.3,5.8,1.1,9.3
CCCNC(=O)c1oc2ccc3c(c2c1C)C(=O)CC(C)(C)O3,51.6*,75.9*,52.0*,0.5,2.4,0.2,46.9
O=C1C=C(NCCN2CCOCC2)C(=O)c2cnccc21,65.2*,1.3,.,-2.8,-3.6,1,66.6*
COc1ccc(OCC(=O)Nc2ccccc2Cl)cc1,15.2,9.7,-0.7,-1.1,1.4,0.9,.
Cc1cccc(NCc2nc3ccccc3n2Cc2ccccc2)c1,-14.4,-5.6,-6.2,-2.0,-3.5,1.1,.
CN(C)c1ccc(Nc2nc(-c3cccnc3)cs2)cc1,70.3*,78.2*,67.0*,4.0,-5.8,0.2,67.8*
COc1ccc(-c2cc(C(=O)Nc3cccnc3)c3ccccc3n2)cc1OC,.,.,8.0,.,.,.,.
Cc1ccccc1C(=O)Nc1nnc(CC(=O)N/N=C/c2ccncc2)s1,-16.8,.,-23.0,-1.3,.,.,.
Fc1ccc(-c2nnc(NC3=NCCCCC3)o2)cc1,65.6*,87.0*,75.5*,-2.6,3.5,0.1,63.8*
Cc1cc(C)c(S(=O)(=O)N/N=C/c2ccc3c(c2)OCO3)c(C)c1,.,.,-9.6,.,.,.,.
CN1C2C=C3C(C#N)=C(N)C(C#N)(C#N)[C@@H](c4cccs4)C3C1CC2 (stereo not given in full),16.8,-2.2,-6.2,-1.0,-8.3,1,6.3
CSc1cc(-c2ccncc2)nc(-c2ccc(Cl)cc2)c1,.,.,22.0,.,.,.,.
CCCCCOC(=O)c1[nH]c2c(c1C)C(=O)C(C(=O)OC)C(C)C2 (stereo not given),7.7,3.9,22.8,1.8,-8.0,1,.
Nc1nc2ccccc2n1C(=O)c1ccc(F)cc1,50.5*,91.0*,81.2*,3.6,-6.5,0.1,49.7
Cc1occc1C(=O)O/N=C(\N)c1ccccc1,56.9*,.,70.5*,-1.0,.,.,55.4*
CCCCCN1C=CC(=C2C(=O)c3ccccc3C2=O)C=C1,94.3*,97.2*,95.8*,-3.9,1.7,0,94.2*
CN(C)c1ncnc2c1ncn2C1OC(CO)C(O)C1O (stereo not given),43.5,-3.3,69.4*,-1.8,1.0,1,44.0
CCOC(=O)C1=C(C)N(C)C(=S)NC1c1ccccc1 (stereo not given),3.5,-1.3,11.4,2.5,-2.6,1,.
